Tested on: U2OS
Assay: Multiplex assay against U2OS
Assay type: toxicity, cell-based
Conditions: human
Outline: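 Phenotypes for tubulin, mitochondrial mass and membrane permeability are expressed as per cents of healthy-nucleus cells. Cells were stained live at seeding with Hoechst33342, BioTracker Green Microtubule Cytoskeleton Dye, MitoTracker Red and Annexin V Alexa Fluor 680, then imaged after compound addition on a CQ1 microscope at 37°C and 5% CO2. Machine-learning gating in CellPathfinder separated Hoechst high-intensity objects from normal cells, divided normal cells by nuclear state (healthy, pyknosed, fragmented) and divided pyknosed cells into mitotic or apoptotic.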

[1] = 12 h, 1 µM, compound concentration 1 uM, replicate 1
[2] = 12 h, 1 µM, compound concentration 1 uM, replicate 2
[3] = 12 h, 10 µM, compound concentration 10 uM, replicate 1
[4] = 12 h, 10 µM, compound concentration 10 uM, replicate 2
[5] = 24 h, 1 µM, compound concentration 1 uM, replicate 1
[6] = 24 h, 1 µM, compound concentration 1 uM, replicate 2
[7] = 24 h, 10 µM, compound concentration 10 uM, replicate 1
[8] = 24 h, 10 µM, compound concentration 10 uM, replicate 2
[9] = 48 h, 1 µM, compound concentration 1 uM, replicate 1
[10] = 48 h, 1 µM, compound concentration 1 uM, replicate 2
[11] = 48 h, 10 µM, compound concentration 10 uM, replicate 1
[12] = 48 h, 10 µM, compound concentration 10 uM, replicate 2

SMILES: O=S(=O)(c1ccccc1)c1cnc2c(N3CCNCC3)cccc2c1 [INTEPIRDINE]
- Population Apoptotic (%) [1]: 76%
- Population Fragmented Nuclei (%) [1]: 23%
- Population Healthy Nuclei (%) [1]: 68%
- Population Hoechst High Intensity Objects (%) [1]: 1%
- Population Membrane Permeable-Phenotype (%) [1]: 6%
- Population Mitochondria Different-Phenotype (%) [1]: 3%
- Population Mitotic Cells (%) [1]: 23%
- Population Normal (%) [1]: 98%
- Population Pyknosed Nuclei (%) [1]: 7%
- Population Tubulin-Different-Phenotype (%) [1]: 4%
- Total Cell Count [1]: 267
- Population Apoptotic (%) [2]: 70%
- Population Fragmented Nuclei (%) [2]: 17%
- Population Healthy Nuclei (%) [2]: 71%
- Population Hoechst High Intensity Objects (%) [2]: 0%
- Population Membrane Permeable-Phenotype (%) [2]: 7%
- Population Mitochondria Different-Phenotype (%) [2]: 6%
- Population Mitotic Cells (%) [2]: 30%
- Population Normal (%) [2]: 100%
- Population Pyknosed Nuclei (%) [2]: 11%
- Population Tubulin-Different-Phenotype (%) [2]: 7%
- Total Cell Count [2]: 88
- Population Apoptotic (%) [3]: 58%
- Population Fragmented Nuclei (%) [3]: 25%
- Population Healthy Nuclei (%) [3]: 61%
- Population Hoechst High Intensity Objects (%) [3]: 3%
- Population Membrane Permeable-Phenotype (%) [3]: 23%
- Population Mitochondria Different-Phenotype (%) [3]: 11%
- Population Mitotic Cells (%) [3]: 41%
- Population Normal (%) [3]: 96%
- Population Pyknosed Nuclei (%) [3]: 12%
- Population Tubulin-Different-Phenotype (%) [3]: 14%
- Total Cell Count [3]: 204
- Population Apoptotic (%) [4]: 85%
- Population Fragmented Nuclei (%) [4]: 10%
- Population Healthy Nuclei (%) [4]: 79%
- Population Hoechst High Intensity Objects (%) [4]: 2%
- Population Membrane Permeable-Phenotype (%) [4]: 12%
- Population Mitochondria Different-Phenotype (%) [4]: 13%
- Population Mitotic Cells (%) [4]: 14%
- Population Normal (%) [4]: 97%
- Population Pyknosed Nuclei (%) [4]: 10%
- Population Tubulin-Different-Phenotype (%) [4]: 10%
- Total Cell Count [4]: 139
- Population Apoptotic (%) [5]: 80%
- Population Fragmented Nuclei (%) [5]: 22%
- Population Healthy Nuclei (%) [5]: 67%
- Population Hoechst High Intensity Objects (%) [5]: 2%
- Population Membrane Permeable-Phenotype (%) [5]: 7%
- Population Mitochondria Different-Phenotype (%) [5]: 2%
- Population Mitotic Cells (%) [5]: 19%
- Population Normal (%) [5]: 97%
- Population Pyknosed Nuclei (%) [5]: 9%
- Population Tubulin-Different-Phenotype (%) [5]: 4%
- Total Cell Count [5]: 319
- Population Apoptotic (%) [6]: 69%
- Population Fragmented Nuclei (%) [6]: 14%
- Population Healthy Nuclei (%) [6]: 73%
- Population Hoechst High Intensity Objects (%) [6]: 0%
- Population Membrane Permeable-Phenotype (%) [6]: 3%
- Population Mitochondria Different-Phenotype (%) [6]: 3%
- Population Mitotic Cells (%) [6]: 30%
- Population Normal (%) [6]: 99%
- Population Pyknosed Nuclei (%) [6]: 12%
- Population Tubulin-Different-Phenotype (%) [6]: 1%
- Total Cell Count [6]: 108
- Population Apoptotic (%) [7]: 72%
- Population Fragmented Nuclei (%) [7]: 23%
- Population Healthy Nuclei (%) [7]: 60%
- Population Hoechst High Intensity Objects (%) [7]: 3%
- Population Membrane Permeable-Phenotype (%) [7]: 17%
- Population Mitochondria Different-Phenotype (%) [7]: 14%
- Population Mitotic Cells (%) [7]: 27%
- Population Normal (%) [7]: 96%
- Population Pyknosed Nuclei (%) [7]: 16%
- Population Tubulin-Different-Phenotype (%) [7]: 10%
- Total Cell Count [7]: 233
- Population Apoptotic (%) [8]: 77%
- Population Fragmented Nuclei (%) [8]: 10%
- Population Healthy Nuclei (%) [8]: 77%
- Population Hoechst High Intensity Objects (%) [8]: 0%
- Population Membrane Permeable-Phenotype (%) [8]: 10%
- Population Mitochondria Different-Phenotype (%) [8]: 17%
- Population Mitotic Cells (%) [8]: 22%
- Population Normal (%) [8]: 99%
- Population Pyknosed Nuclei (%) [8]: 11%
- Population Tubulin-Different-Phenotype (%) [8]: 6%
- Total Cell Count [8]: 156
- Population Apoptotic (%) [9]: 89%
- Population Fragmented Nuclei (%) [9]: 15%
- Population Healthy Nuclei (%) [9]: 70%
- Population Hoechst High Intensity Objects (%) [9]: 3%
- Population Membrane Permeable-Phenotype (%) [9]: 6%
- Population Mitochondria Different-Phenotype (%) [9]: 4%
- Population Mitotic Cells (%) [9]: 10%
- Population Normal (%) [9]: 96%
- Population Pyknosed Nuclei (%) [9]: 14%
- Population Tubulin-Different-Phenotype (%) [9]: 4%
- Total Cell Count [9]: 416
- Population Apoptotic (%) [10]: 76%
- Population Fragmented Nuclei (%) [10]: 13%
- Population Healthy Nuclei (%) [10]: 68%
- Population Membrane Permeable-Phenotype (%) [10]: 3%
- Population Mitochondria Different-Phenotype (%) [10]: 2%
- Population Mitotic Cells (%) [10]: 23%
- Population Pyknosed Nuclei (%) [10]: 18%
- Population Tubulin-Different-Phenotype (%) [10]: 2%
- Total Cell Count [10]: 148
- Population Apoptotic (%) [11]: 78%
- Population Fragmented Nuclei (%) [11]: 22%
- Population Healthy Nuclei (%) [11]: 59%
- Population Hoechst High Intensity Objects (%) [11]: 4%
- Population Membrane Permeable-Phenotype (%) [11]: 15%
- Population Mitochondria Different-Phenotype (%) [11]: 7%
- Population Mitotic Cells (%) [11]: 22%
- Population Normal (%) [11]: 95%
- Population Pyknosed Nuclei (%) [11]: 17%
- Population Tubulin-Different-Phenotype (%) [11]: 6%
- Total Cell Count [11]: 302
- Population Apoptotic (%) [12]: 95%
- Population Fragmented Nuclei (%) [12]: 13%
- Population Healthy Nuclei (%) [12]: 75%
- Population Hoechst High Intensity Objects (%) [12]: 2%
- Population Membrane Permeable-Phenotype (%) [12]: 10%
- Population Mitochondria Different-Phenotype (%) [12]: 12%
- Population Mitotic Cells (%) [12]: 4%
- Population Normal (%) [12]: 97%
- Population Pyknosed Nuclei (%) [12]: 11%
- Population Tubulin-Different-Phenotype (%) [12]: 4%
- Total Cell Count [12]: 201
